In ChEMBL document CHEMBL4673188, “Identification of 6-amino-1H-pyrazolo[3,4-d]pyrimidines with in vivo efficacy against visceral leishmaniasis” (RSC Med Chem, 2020):

Test system: THP-1
Assay: Cytotoxicity against human THP-1 cells incubated for 72 hrs by resazurin dye based assay
Format: cell-based
Details: THP-1, 72 h

| Compound | EC50 [µM] |
| --- | --- |
| CCS(=O)(=O)N[C@H]1CC[C@H](Nc2ncc3c(CC(C)C)n[nH]c3n2)CC1 | > 50.1 |

Test system: not listed separately
Assay: Kinetic aqueous solubility of compound in phosphate buffer at pH 7.4 incubated for 1 hr
Format: physicochemical
Details: read-out: Kinetic_solubility
Summary of the method: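 10 mM DMSO stock diluted 20-fold into pH 7.4 phosphate buffered saline, equilibrated 1 h at room temperature, filtered; filtrate quantified by calibrated charged aerosol detection.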

| solubility kinetic at 1 h [µM] | Compound |
| --- | --- |
| < 1 | CCS(=O)(=O)N[C@H]1CC[C@H](Nc2ncc3c(CC(C)C)n[nH]c3n2)CC1 |

Test system: not listed separately
Assay: AUC (0 to T last) in rat at 10 mg/kg
Format: ADME, organism-based
Set-up: dose 10 mg/kg
Details: in vivo

| AUC(0-t) [ng·h/mL] | Compound |
| --- | --- |
| 448 | O=C(Cc1ccc(F)c(F)c1)N1CCC(Nc2ncc3c(N4CCOCC4)n[nH]c3n2)CC1 |

Test system: not listed separately
Assay: Intrinsic clearance in CD-1 mouse liver microsomes at 0.5 uM in presence of NADPH measured up to 30 mins by UPLC-MS/MS analysis
Format: ADME, Microsome
Details: 0.5 h
Summary of the method: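 Female CD1 mouse liver microsomes, test compound 0.5 μM; reaction started with excess NADPH (8 mg/mL in 50 mM potassium phosphate, pH 7.4). Aliquots at 0, 3, 6, 9, 15, 30 min quenched in acetonitrile, internal standard added, protein spun down; UPLC-MS/MS. Rate constant k from exponential decay of compound/internal standard peak-area ratio.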

| Compound | intrinsic clearance [mL/min/g] |
| --- | --- |
| O=C(CC1CC1)N1CCC(Nc2ncc3c(C4CCOCC4)n[nH]c3n2)CC1 | 0.8 |
| COc1ccccc1-c1n[nH]c2nc(NC3CCN(c4ccc(Cl)nn4)CC3)ncc12 | 3.4 |
| COc1ccccc1-c1n[nH]c2nc(NC3CCN(C(=O)OCc4ccccc4)CC3)ncc12 | 9 |
| O=C(Cc1ccc(F)c(F)c1)N1CCC(Nc2ncc3c(C4CCOCC4)n[nH]c3n2)CC1 | 3.1 |
| CC(C)Cc1n[nH]c2nc(NC3CCN(C(=O)Cc4ccc(Cl)cc4Cl)CC3)ncc12 | 30 |
| O=C(Cc1ccc(F)cc1F)N1CCC(Nc2ncc3c(CN4CCOCC4)n[nH]c3n2)CC1 | < 0.5 |
| CCOC(=O)N1CCC(Nc2ncc3c(-c4ccccc4OC)n[nH]c3n2)CC1 | 14 |
| CCS(=O)(=O)N[C@H]1CC[C@H](Nc2ncc3c(CC(C)C)n[nH]c3n2)CC1 | 27 |
| CC(C)Cc1n[nH]c2nc(NC3CCN(C(=O)Cc4ccccc4)CC3)ncc12 | 18 |
| O=C(Cc1ccc(F)c(F)c1)N1CCC(Nc2ncc3c(N4CCOCC4)n[nH]c3n2)CC1 | 1.6 |
| Clc1ccc(N2CCC(Nc3ncc4c(N5CCOCC5)n[nH]c4n3)CC2)nn1 | 0.6 |
| CC(C)Cc1n[nH]c2nc(NC3CCN(C(=O)c4ccccc4)CC3)ncc12 | 7 |
| O=C(Cc1ccc(F)cc1F)N1CCC(Nc2ncc3c(N4CCOCC4)n[nH]c3n2)CC1 | 2 |
| COc1ccccc1-c1n[nH]c2nc(NC3CCN(C(=O)CC4CC4)CC3)ncc12 | 1.6 |
| COc1ccccc1-c1n[nH]c2nc(NC3CCN(C(=O)N4CCOCC4)CC3)ncc12 | 2 |
| CC(C)Cc1n[nH]c2nc(NC3CCN(S(=O)(=O)Cc4ccccc4)CC3)ncc12 | > 50 |
| COc1ccccc1-c1n[nH]c2nc(NC3CCN(S(=O)(=O)CCC(F)(F)F)CC3)ncc12 | 14 |

Continued, values first:

| intrinsic clearance [mL/min/g] | Compound |
| --- | --- |
| 5 | COc1ccccc1-c1n[nH]c2nc(NC3CCN(C(=O)Cc4ccc(F)cc4F)CC3)ncc12 |
| 7.2 | O=C(Cc1ccc(F)cc1F)N1CCC(Nc2ncc3c(-c4ccccc4)n[nH]c3n2)CC1 |
| 5 | O=C(Cc1ccc(F)cc1F)N1CCC(Nc2ncc3c(C4CC4)n[nH]c3n2)CC1 |
| 3.3 | Cn1nccc1-c1n[nH]c2nc(NC3CCN(C(=O)Cc4ccc(F)cc4F)CC3)ncc12 |
| 0.5 | O=C(Cc1ccc(F)cc1F)N1CCC(Nc2ncc3c(C4CCOCC4)n[nH]c3n2)CC1 |
| 15 | COc1ncccc1-c1n[nH]c2nc(NC3CCN(C(=O)Cc4ccc(F)cc4F)CC3)ncc12 |
| 6.3 | COc1ccccc1-c1n[nH]c2nc(NC3CCN(C(=O)Cc4ccc(F)c(F)c4)CC3)ncc12 |
| 6.7 | O=C(Cc1ccc(F)cc1F)N1CCC(Nc2ncc3c(-c4ccccn4)n[nH]c3n2)CC1 |
| 12 | CC(C)Cc1n[nH]c2nc(NC3CCN(C(=O)Cc4ccc(F)cc4F)CC3)ncc12 |
| 22 | CC(C)(C)Cc1n[nH]c2nc(NC3CCN(C(=O)Cc4ccc(F)cc4F)CC3)ncc12 |
